Bioassay records from PubChem BioAssay.
V1aR counter – activates human V1a receptor in oxytocin agonist counter-screen. CHO-V1R cells, Fluo-8 calcium fluorescence, agonist mode; 0% DMSO, 100% 3 nM vasopressin. activation, % at 3 µM. actives 0.25% (n = 320,000). AID 2797;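 active = activation above the mean activation of all tested compounds plus 3 SD, per screening run, cut at about 20% in these data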;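 also: signal is peak over basal fluorescence ratio across a 100 second FLIPR read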
TAAR1 ag – agonists of human TAAR1; Q96RJ0; CHO RD-HGA16 TAAR1, Fluo-8 calcium fluorescence; vehicle wells 0%, saturating PEA agonist 100%; activation, % at 3 µM; actives 0.99% (n = 360,000);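 active = activation above the mean activation of all test compounds in the run plus 3 SD, cut at about 38% in these data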
Target sequence (Q96RJ0 whole entry, looked up): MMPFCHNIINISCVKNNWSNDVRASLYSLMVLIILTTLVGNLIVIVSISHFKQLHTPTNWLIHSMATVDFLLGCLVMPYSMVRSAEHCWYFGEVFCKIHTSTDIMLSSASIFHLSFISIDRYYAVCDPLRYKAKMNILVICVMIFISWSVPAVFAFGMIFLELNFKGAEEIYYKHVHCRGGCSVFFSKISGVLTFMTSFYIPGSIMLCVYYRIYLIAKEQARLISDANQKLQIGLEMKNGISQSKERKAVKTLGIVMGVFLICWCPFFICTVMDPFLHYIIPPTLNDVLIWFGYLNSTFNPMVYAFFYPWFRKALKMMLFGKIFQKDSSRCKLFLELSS
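test system = CHO RD-HGA16 cells carrying human TAAR1 plus Gα16 | schedule = 17-24 h seeding, 75 min 37 °C dye, 30 min RT | compound dosing = 3 µM single concentration | control set = DMSO and PEA EC100 | replicates = n 1 | signal = Fluo-8 fluorescence, 5 s baseline then 140 s kinetic read | measure = percent activation vs PEA EC100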
OXTR potentiator – potentiates the human oxytocin receptor response; P30559; CHO-OTR cells, Fluo-8 calcium fluorescence, potentiator mode; 0% = oxytocin EC15, 100% = EC100; activation, % at 3 µM; actives 0.061% (n = 320,000); AID 2445;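 active = activation above that plate's cutoff, the mean activation of tested compounds plus 3 SD, cut at about 6.6% in these data, passing the limit was not always enough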
Target sequence (P30559 whole entry, looked up): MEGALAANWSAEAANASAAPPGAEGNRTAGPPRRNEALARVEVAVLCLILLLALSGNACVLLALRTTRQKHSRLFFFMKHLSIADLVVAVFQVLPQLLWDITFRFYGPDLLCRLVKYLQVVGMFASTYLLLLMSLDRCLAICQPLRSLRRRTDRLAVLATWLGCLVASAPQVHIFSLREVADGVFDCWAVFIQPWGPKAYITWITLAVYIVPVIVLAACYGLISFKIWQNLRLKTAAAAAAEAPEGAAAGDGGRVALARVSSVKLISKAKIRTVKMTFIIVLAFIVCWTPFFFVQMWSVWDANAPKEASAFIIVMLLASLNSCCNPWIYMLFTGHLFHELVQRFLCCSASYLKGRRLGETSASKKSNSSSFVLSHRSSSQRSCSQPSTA
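Replication – single well per compound, singlicate · Assay system – CHO cell line stably expressing human OTR · Timing – 6 min pre-incubation, 100 s read · Measure – normalized max/min fluorescence ratio, % activation · Doses – 3.0 µM, one dose · Detection – Fluo-8 calcium dye fluorescence · Probe or stimulus – oxytocin near EC15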
OXTR ag – human OXTR agonism; actives 0.32% (n = 320,000); activation, % at 3 µM; CHO-OTR cells, Fluo-8 calcium fluorescence; normalized: DMSO 0%, oxytocin 100%;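 active = activation above the mean of all tested compounds plus 3 SD, cutoff set per screening run, cut at about 20% in these data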;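 also: peak over basal fluorescence ratio from a 100 s FLIPR kinetic read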
TAAR1 antag – antagonists of human TAAR1; Q96RJ0; CHO RD-HGA16 TAAR1, Fluo-8 calcium fluorescence, antagonist; inhibition, % at 3 µM; actives 1.5% (n = 360,000);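 active = inhibition above a per-plate cutoff, the mean inhibition of test compounds on that plate plus 3 SD, cut at about 49% in these data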
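Test system – hTAAR1-expressing CHO RD-HGA16 cells, Gα16-coupled · Also added – β-PEA at EC80 concentration, post-compound challenge · Compound – 3 µM, single point · Incubation – dye loading 75 min at 37 °C, then 30 min room temperature · Measured by – Fluo-8 intracellular calcium dye fluorescence, real-time kinetic reads · Benchmarks – vehicle and agonist controls · Replicates – singlicate, one well per test compound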
nonsel antag count – counter-screen for TAAR1 antagonists: nonselective antagonists. shares compounds with TAAR1 antag. counterscreen cell line, calcium fluorescence, antagonist mode. inhibition, % at 3 µM. actives 77% (n = 2,400). AID 651780; in the data active = inhibition above about 22%;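 also: CHO-Ga16 host cells stimulated with ATP at an EC80 level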
TAAR1 ant conf – human TAAR1 antagonism, confirmed; shares compounds with TAAR1 antag; actives 40% (n = 2,400); inhibition, % at 3 µM; TAAR1-expressing cells, fluorescence antagonist read-out; in the data active = inhibition above about 49%;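 also: CHO-Ga16 host cells challenged with agonist PEA near its EC80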
Ga16 nonsel ag – counter-screen for TAAR1 antagonists: nonselective Ga16 agonists; shares compounds with TAAR1 antag; Ga16-expressing cells, calcium fluorescence, agonist counterscreen; activation, % at 3 µM; actives 18% (n = 2,400); AID 651953; in the data active = activation above about 12%
TAAR1 ag counter – activates human TAAR1 in antagonist counter-screen. shares compounds with TAAR1 antag. hTAAR1 cell line, fluorescence activation, agonist mode. activation, % at 3 µM. actives 2% (n = 2,400). AID 651955; in the data active = activation above about 37%;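 also: CHO cells stably expressing TAAR1 with calcium dye readout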
Numbers stand for hits. Rows were chosen to be rich in hits. Some 2.3% of all compounds tested hit in one or more screens of this group.

Screening CC(=O)c1cccc(NC(=O)CN(C)S(=O)(=O)c2cccc3nsnc23)c1 returned V1aR counter inactive, TAAR1 ag inactive, OXTR potentiator inactive, OXTR ag inactive and TAAR1 antag inactive.
For COC(=O)C1=C(C)N(Cc2ccc(C(F)(F)F)cc2)C(=NCc2ccc3c(c2)OCO3)NC1c1cccc(Cl)c1 (centres undefined) the results were TAAR1 ag inactive, TAAR1 antag 49.0, nonsel antag count 31.0, TAAR1 ant conf inactive, Ga16 nonsel ag 13.7 and TAAR1 ag counter inactive.
c1ccc(-n2ncc3c(NCC4CCCO4)ncnc32)cc1 (centres undefined) was read as V1aR counter inactive, TAAR1 ag inactive, OXTR potentiator inactive, OXTR ag inactive and TAAR1 antag inactive.
Nc1nc(CN2CCCCCC2)nc(Nc2ccccc2)n1 was read as V1aR counter inactive, TAAR1 ag inactive, OXTR potentiator inactive, OXTR ag inactive and TAAR1 antag inactive.
`Cc1ccc2c(c1)N(CC(=O)NCCCc1ccccc1)C(=O)c1cccnc1O2` gave V1aR counter inactive, TAAR1 ag inactive, OXTR potentiator inactive, OXTR ag inactive, TAAR1 antag 72.6, nonsel antag count 26.7, TAAR1 ant conf inactive, Ga16 nonsel ag inactive and TAAR1 ag counter inactive.
Screening CC(=O)Nc1cccc(NC(=O)c2cc(-c3cccnc3)nc3ccc(Cl)cc23)c1 returned V1aR counter inactive, TAAR1 ag inactive, OXTR potentiator inactive, OXTR ag inactive, TAAR1 antag 86, nonsel antag count 31, TAAR1 ant conf 55, Ga16 nonsel ag inactive and TAAR1 ag counter inactive.
COc1ccc2c(c1)c(=O)oc1cc(OC(C(=O)O)c3ccccc3)ccc12 (centres undefined) was read as V1aR counter inactive, TAAR1 ag inactive, OXTR potentiator inactive, OXTR ag inactive, TAAR1 antag 104, nonsel antag count inactive, TAAR1 ant conf inactive, Ga16 nonsel ag inactive and TAAR1 ag counter inactive.
For COc1cc(NC(=O)[C@@H]2CCCN(S(=O)(=O)c3cccc4cccnc34)C2)cc(OC)c1OC the results were V1aR counter inactive, TAAR1 ag inactive, OXTR potentiator inactive, OXTR ag inactive, TAAR1 antag 51, nonsel antag count 29, TAAR1 ant conf inactive, Ga16 nonsel ag inactive and TAAR1 ag counter inactive.
Cc1ccc(S(=O)(=O)N(C)CC(=O)N(C)Cc2cccs2)cc1 was read as TAAR1 ag inactive and TAAR1 antag inactive.
C[C@H]1CN([C@@H](C)CO)C(=O)c2cccc(NC(=O)C3CC3)c2O[C@H]1CN(C)C(=O)Nc1ccc2c(c1)OCO2 was read as V1aR counter inactive, TAAR1 ag inactive, OXTR potentiator inactive, OXTR ag inactive and TAAR1 antag inactive.
For O/C(=C\c1nc2ccccc2[nH]1)c1cccs1 the results were V1aR counter inactive, TAAR1 ag inactive, OXTR potentiator inactive, OXTR ag inactive and TAAR1 antag inactive.
For COc1ccc(C(C(=O)NCC2CCCO2)N(Cc2cccs2)C(=O)c2snc(C(N)=O)c2N)cc1 (centres undefined) the results were V1aR counter inactive, TAAR1 ag inactive, OXTR potentiator inactive, OXTR ag inactive, TAAR1 antag 59.0, nonsel antag count 23.2, TAAR1 ant conf 58.3, Ga16 nonsel ag 26.7 and TAAR1 ag counter inactive.
COc1cc(NC(=O)c2ccccc2Cl)ccc1NC(=O)c1cccs1 was read as V1aR counter inactive, TAAR1 ag inactive, OXTR potentiator inactive, OXTR ag inactive and TAAR1 antag inactive.
For O=C(COc1ccccc1[N+](=O)[O-])Nc1ccc(N2CCN(C(=O)c3cccs3)CC2)cc1 the results were V1aR counter inactive, TAAR1 ag inactive, OXTR potentiator inactive, OXTR ag inactive, TAAR1 antag 92, nonsel antag count 50, TAAR1 ant conf 71, Ga16 nonsel ag 22 and TAAR1 ag counter inactive.
COc1cc(C(C)=O)ccc1OCC(=O)Nc1ccccc1N1CCCCC1 was read as V1aR counter inactive, TAAR1 ag inactive, OXTR potentiator inactive, OXTR ag inactive, TAAR1 antag 55, nonsel antag count inactive, TAAR1 ant conf inactive, Ga16 nonsel ag inactive and TAAR1 ag counter inactive.
CCOc1cc(C(=O)N/N=C/c2ccoc2)cc(OCC)c1OCC was read as TAAR1 ag inactive and TAAR1 antag inactive.
Cc1nnc2c3ccccc3ccn12 was read as TAAR1 ag inactive and TAAR1 antag inactive.
For COC(=O)c1cc2c(c3c4cc(F)ccc4n(S(=O)(=O)c4ccc(C)cc4)c13)C(=O)N(Cc1ccc(C(F)(F)F)cc1)C2 the results were TAAR1 ag inactive and TAAR1 antag inactive.
Screening CC(C)CCC(C)NC(=O)Cc1ccc(S(=O)(=O)N2CCOCC2)s1 (centres undefined) returned V1aR counter inactive, TAAR1 ag inactive, OXTR potentiator inactive, OXTR ag inactive and TAAR1 antag inactive.
`CC(C)(C)OC(=O)CNC(=O)c1nc[nH]c1C(=O)NCc1ccc(CNC(=O)OC(C)(C)C)cc1` gave V1aR counter inactive, TAAR1 ag inactive, OXTR potentiator inactive, OXTR ag inactive, TAAR1 antag 70.5, nonsel antag count 40.5, TAAR1 ant conf 53.8, Ga16 nonsel ag 15.6 and TAAR1 ag counter inactive.
`O=C(c1nn(Cc2ccccc2)c(=O)c2ccccc12)N1CCN(C/C=C/c2ccccc2)CC1` gave V1aR counter inactive, TAAR1 ag inactive, OXTR potentiator inactive, OXTR ag inactive, TAAR1 antag 50, nonsel antag count inactive, TAAR1 ant conf inactive, Ga16 nonsel ag inactive and TAAR1 ag counter inactive.
CC(C)(C)c1ccc(C(=O)O)c(C(=O)c2ccc(C(=O)O)cc2)c1 was read as V1aR counter inactive, TAAR1 ag inactive, OXTR potentiator inactive, OXTR ag inactive and TAAR1 antag inactive.
Screening CCCCNc1nc(N(C)c2ccccc2)nc(-n2ccnc2)n1 returned V1aR counter inactive, TAAR1 ag inactive, OXTR potentiator inactive, OXTR ag inactive, TAAR1 antag 50, nonsel antag count inactive, TAAR1 ant conf inactive, Ga16 nonsel ag inactive and TAAR1 ag counter inactive.
